Assay results reported in ChEMBL document CHEMBL3785068, “Synthesis and biological evaluation of novel 6,7-dihydro-5H-cyclopenta[d]pyrimidine and 5,6,7,8-tetrahydroquinazoline derivatives as sigma-1 (σ1) receptor antagonists for the treatment of pain” (Bioorg Med Chem Lett, 2016).

Columns and labels:
[1] = target: Sigma non-opioid intracellular receptor 1 (Cavia porcellus, UniProt Q60492); assay: Displacement of [3H]-(+)-pentazocine from sigma1 receptor in guinea pig brain membrane after 180 mins by liquid scintillation counter; type: cell membranes
[2] = system: Mus musculus; assay: Antinociceptive activity in Kun Ming mouse assessed as inhibition of formalin-induced pain response during phase 2 measured as licking and biting time at 80 mg/kg, ip preincubated with compound for 15 mins followed by formalin injection measured after 15 to 45 mins; type: functional
Summary of the method: (§1)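 Formalin injected intraplantar into the mouse hind paw. Licking/biting time scored in phase I (0–5 min) and phase II (15–45 min) after 80 mg/kg test dose. At least ten animals per group; mean ± SEM; two-way ANOVA with Newman-Keuls test against vehicle and formalin-alone groups.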

[3] = system: Mus musculus; assay: Antinociceptive activity in Kun Ming mouse assessed as inhibition of formalin-induced pain response during phase 1 measured as licking and biting time at 80 mg/kg, ip preincubated with compound for 15 mins followed by formalin injection measured up to 5 mins; type: functional; summary of the method: as §1

Chain of Sigma non-opioid intracellular receptor 1 (Q60492 whole entry): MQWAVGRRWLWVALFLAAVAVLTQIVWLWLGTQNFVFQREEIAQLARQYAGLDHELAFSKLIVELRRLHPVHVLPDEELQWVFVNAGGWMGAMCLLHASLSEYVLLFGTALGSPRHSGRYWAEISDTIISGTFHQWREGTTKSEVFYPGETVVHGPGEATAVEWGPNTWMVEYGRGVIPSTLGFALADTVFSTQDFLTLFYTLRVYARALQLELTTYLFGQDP

| SMILES | Ki [1] | Time [2] | Time [3] |
| --- | --- | --- | --- |
| CC1CCN(CCCOc2nc(-c3ccc(Cl)cc3)nc3c2CCC3)CC1 | 21.1 nM |  |  |
| Cc1cc(OCCN2CCOCC2)nn1-c1ccc2ccccc2c1 |  | 55.4 s | 16.8 s |
| CN(C)CCCOc1nc(-c2ccccc2)nc2c1CCCC2 | 138 nM |  |  |
